In ChEMBL document CHEMBL1152910, “Synthesis and structure-activity relationships of phenothiazine carboxylic acids having pyrimidine-dione as novel histamine H(1) antagonists” (Bioorg Med Chem Lett, 2009):
pIC50: −log10 of the molar value.

Biological target: T1, Histamine H1 receptor (Homo sapiens, UniProt P35367)
Test: Inhibition of histamine H1 receptor
Conditions: not given

T1 sequence (P35367 whole entry): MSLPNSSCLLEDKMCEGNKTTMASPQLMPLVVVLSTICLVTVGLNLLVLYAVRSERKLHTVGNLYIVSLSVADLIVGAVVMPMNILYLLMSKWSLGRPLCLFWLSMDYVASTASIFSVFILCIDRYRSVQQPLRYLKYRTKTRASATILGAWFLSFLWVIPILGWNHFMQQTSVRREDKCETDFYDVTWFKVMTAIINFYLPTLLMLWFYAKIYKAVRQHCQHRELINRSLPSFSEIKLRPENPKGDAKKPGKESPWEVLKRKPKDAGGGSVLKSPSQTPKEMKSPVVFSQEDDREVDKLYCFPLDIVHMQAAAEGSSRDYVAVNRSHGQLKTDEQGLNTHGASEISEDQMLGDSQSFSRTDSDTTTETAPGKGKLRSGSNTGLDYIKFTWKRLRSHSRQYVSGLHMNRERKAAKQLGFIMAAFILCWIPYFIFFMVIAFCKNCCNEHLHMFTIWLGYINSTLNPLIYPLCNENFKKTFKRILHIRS

Row | pIC50 | SMILES
1 | < 6.00 | Cn1c(NCCCN2CCC(Oc3ccc(Cl)cc3C(=O)O)CC2)cc(=O)n(C)c1=O
2 | 7.24 | Cn1c(NCCCN2CCC(Oc3ccc(Cl)c(Cl)c3)CC2)cc(=O)n(C)c1=O

Biological target: T1, Histamine H1 receptor
Test: Displacement of [3H]pyrilamine from human recombinant histamine H1 receptor expressed in CHOK1 cells by scintillation counting
Assay type: cell-based, CHO-K1
Conditions: not given

Row | pIC50 | SMILES
3 | 6.98 | Cn1c(N2CCN(CCCN3c4ccccc4Sc4ccc(CCC(=O)O)cc43)CC2)cc(=O)n(C)c1=O
4 | 7.14 | CC(C(=O)O)c1ccc2c(c1)N(CCCN1CCCN(c3cc(=O)n(C)c(=O)n3C)CC1)c1ccccc1S2 (stereo not drawn)
5 | 6.91 | Cn1c(N2CCCN(CCCN3c4ccccc4Sc4ccc(C(C)(C)C(=O)O)cc43)CC2)cc(=O)n(C)c1=O
6 | < 6.30 | Cn1c(N2CCCN(CCCN3c4ccccc4Sc4c(C(=O)O)cccc43)CC2)cc(=O)n(C)c1=O
7 | 7.40 | Cn1c(N2CCN(CCCN3c4ccccc4Sc4ccc(CC(=O)O)cc43)CC2)cc(=O)n(C)c1=O
8 | 6.49 | Cn1c(N2CCCN(CCCN3c4ccccc4Sc4ccc(/C=C\C(=O)O)cc43)CC2)cc(=O)n(C)c1=O
9 | < 6.30 | Cn1c(N2CCCN(CCCN3c4ccccc4Sc4cccc(C(=O)O)c43)CC2)cc(=O)n(C)c1=O
10 | 7.39 | CCC(C(=O)O)c1ccc2c(c1)N(CCCN1CCCN(c3cc(=O)n(C)c(=O)n3C)CC1)c1ccccc1S2 (stereo not drawn)
11 | 7.64 | Cn1c(N2CCCN(CCCN3c4ccccc4Sc4ccc(CC(=O)O)cc43)CC2)cc(=O)n(C)c1=O
12 | 7.55 | Cn1c(NCCCN2CCC(Oc3ccc(Cl)c(Cl)c3)CC2)cc(=O)n(C)c1=O

Test system: not listed separately
Test: Apparent permeability from apical to basolateral side of human Caco-2 cells after 120 mins
Conditions: not given

Row | Papp A→B at 2 h [×10⁻⁶ cm/s] | SMILES
13 | 5.1 | Cn1c(N2CCN(CCCN3c4ccccc4Sc4ccc(CCC(=O)O)cc43)CC2)cc(=O)n(C)c1=O
14 | 6.9 | CC(C(=O)O)c1ccc2c(c1)N(CCCN1CCCN(c3cc(=O)n(C)c(=O)n3C)CC1)c1ccccc1S2 (stereo not drawn)
15 | 9.9 | Cn1c(N2CCCN(CCCN3c4ccccc4Sc4ccc(C(C)(C)C(=O)O)cc43)CC2)cc(=O)n(C)c1=O
16 | 0.5 | Cn1c(N2CCCN(CCCN3c4ccccc4Sc4c(C(=O)O)cccc43)CC2)cc(=O)n(C)c1=O
17 | 12.3 | Cn1c(N2CCN(CCCN3c4ccccc4Sc4ccc(CC(=O)O)cc43)CC2)cc(=O)n(C)c1=O
18 | 7.1 | Cn1c(N2CCCN(CCCN3c4ccccc4Sc4ccc(/C=C\C(=O)O)cc43)CC2)cc(=O)n(C)c1=O
19 | 0.5 | Cn1c(N2CCCN(CCCN3c4ccccc4Sc4cccc(C(=O)O)c43)CC2)cc(=O)n(C)c1=O
20 | 22.3 | CCC(C(=O)O)c1ccc2c(c1)N(CCCN1CCCN(c3cc(=O)n(C)c(=O)n3C)CC1)c1ccccc1S2 (stereo not drawn)
21 | 5.5 | Cn1c(N2CCCN(CCCN3c4ccccc4Sc4ccc(CC(=O)O)cc43)CC2)cc(=O)n(C)c1=O
22 | 4.2 | Cn1c(NCCCN2CCC(Oc3ccc(Cl)c(Cl)c3)CC2)cc(=O)n(C)c1=O

Species: Mus musculus
Test: animal or person
Assay type: functional
Conditions: ddY, route oral

Row | SMILES | inhibition in vivo at 3 mg/kg [%]
23 | Cn1c(N2CCN(CCCN3c4ccccc4Sc4ccc(CCC(=O)O)cc43)CC2)cc(=O)n(C)c1=O | 51
24 | CC(C(=O)O)c1ccc2c(c1)N(CCCN1CCCN(c3cc(=O)n(C)c(=O)n3C)CC1)c1ccccc1S2 (stereo not drawn) | 79
25 | Cn1c(N2CCN(CCCN3c4ccccc4Sc4ccc(CC(=O)O)cc43)CC2)cc(=O)n(C)c1=O | 61
26 | CCC(C(=O)O)c1ccc2c(c1)N(CCCN1CCCN(c3cc(=O)n(C)c(=O)n3C)CC1)c1ccccc1S2 (stereo not drawn) | 51
27 | Cn1c(N2CCCN(CCCN3c4ccccc4Sc4ccc(CC(=O)O)cc43)CC2)cc(=O)n(C)c1=O | 53

Test system: Mus musculus
Test: In vivo antihistaminic activity at histamine H1 receptor in ddY mouse assessed as inhibition of histamine-induced skin vascular permeability at 10 mg/kg, po administered 1 hr before histamine challenge measured after 30 mins by Evan's blue staining
Assay type: functional
Conditions: not given

Row | SMILES | inhibition in vivo at 10 mg/kg [%]
28 | Cn1c(NCCCN2CCC(Oc3ccc(Cl)c(Cl)c3)CC2)cc(=O)n(C)c1=O | 69

Test system: not listed separately
Test: Protein binding in rat by equilibrium dialysis
Assay type: ADME, organism-based
Conditions: read-out: PB (converted)
Summary of the method: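 Protein binding (%) determined by equilibrium dialysis.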

Row | fraction unbound | SMILES
29 | 0.001 | Cn1c(N2CCN(CCCN3c4ccccc4Sc4ccc(CCC(=O)O)cc43)CC2)cc(=O)n(C)c1=O
30 | 0.022 | CC(C(=O)O)c1ccc2c(c1)N(CCCN1CCCN(c3cc(=O)n(C)c(=O)n3C)CC1)c1ccccc1S2 (stereo not drawn)
31 | 0.045 | Cn1c(N2CCCN(CCCN3c4ccccc4Sc4ccc(C(C)(C)C(=O)O)cc43)CC2)cc(=O)n(C)c1=O
32 | 0.022 | Cn1c(N2CCN(CCCN3c4ccccc4Sc4ccc(CC(=O)O)cc43)CC2)cc(=O)n(C)c1=O
33 | 0.051 | Cn1c(N2CCCN(CCCN3c4ccccc4Sc4ccc(CC(=O)O)cc43)CC2)cc(=O)n(C)c1=O
34 | 0.166 | Cn1c(NCCCN2CCC(Oc3ccc(Cl)c(Cl)c3)CC2)cc(=O)n(C)c1=O

Test system: not listed separately
Test: Oral bioavailability in rat
Assay type: ADME, organism-based
Conditions: in vivo

Row | bioavailability [%] | SMILES
35 | 51 | Cn1c(N2CCN(CCCN3c4ccccc4Sc4ccc(CCC(=O)O)cc43)CC2)cc(=O)n(C)c1=O
36 | 10 | CC(C(=O)O)c1ccc2c(c1)N(CCCN1CCCN(c3cc(=O)n(C)c(=O)n3C)CC1)c1ccccc1S2 (stereo not drawn)
37 | 27 | Cn1c(N2CCN(CCCN3c4ccccc4Sc4ccc(CC(=O)O)cc43)CC2)cc(=O)n(C)c1=O
38 | 14 | CCC(C(=O)O)c1ccc2c(c1)N(CCCN1CCCN(c3cc(=O)n(C)c(=O)n3C)CC1)c1ccccc1S2 (stereo not drawn)
39 | 19 | Cn1c(N2CCCN(CCCN3c4ccccc4Sc4ccc(CC(=O)O)cc43)CC2)cc(=O)n(C)c1=O
40 | 25 | Cn1c(NCCCN2CCC(Oc3ccc(Cl)c(Cl)c3)CC2)cc(=O)n(C)c1=O

Test system: Mus musculus
Test: Antiinflammatory activity in BALB/c mouse model assessed as inhibition of ovalbumin-induced ear swelling at 10 mg/kg, po administered 60 mins before ovalbumin challenge measured 1 hr after elicitation by immediate type reaction assay
Assay type: functional
Conditions: not given
Summary of the method: (§1)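 Female BALB/c mice, 8 weeks old, sensitized by i.p. OVA with alum; two weeks later compound suspended in 0.5% MC given orally 60 min before OVA injection into the ear.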

Row | SMILES | inhibition in vivo at 10 mg/kg [%]
41 | Cn1c(N2CCN(CCCN3c4ccccc4Sc4ccc(CC(=O)O)cc43)CC2)cc(=O)n(C)c1=O | 73
42 | Cn1c(N2CCCN(CCCN3c4ccccc4Sc4ccc(CC(=O)O)cc43)CC2)cc(=O)n(C)c1=O | 16

Test system: Mus musculus
Test: Antiinflammatory activity in BALB/c mouse model assessed as inhibition of ovalbumin-induced ear swelling at 30 mg/kg, po administered 60 mins before ovalbumin challenge measured 1 hr after elicitation by immediate type reaction assay
Assay type: functional
Conditions: not given
Summary of the method: as §1

Row | SMILES | inhibition in vivo at 30 mg/kg [%]
43 | Cn1c(NCCCN2CCC(Oc3ccc(Cl)c(Cl)c3)CC2)cc(=O)n(C)c1=O | 72

Test system: Mus musculus
Test: Antiinflammatory activity in BALB/c mouse model assessed as inhibition of ovalbumin-induced ear swelling at 10 mg/kg, po administered 60 mins before ovalbumin challenge measured 24 hrs after elicitation by late type reaction assay
Assay type: functional
Conditions: not given
Summary of the method: as §1

Row | SMILES | inhibition in vivo at 10 mg/kg [%]
44 | Cn1c(N2CCN(CCCN3c4ccccc4Sc4ccc(CC(=O)O)cc43)CC2)cc(=O)n(C)c1=O | 64
45 | Cn1c(N2CCCN(CCCN3c4ccccc4Sc4ccc(CC(=O)O)cc43)CC2)cc(=O)n(C)c1=O | 12

Test system: Mus musculus
Test: Antiinflammatory activity in BALB/c mouse model assessed as inhibition of ovalbumin-induced ear swelling at 30 mg/kg, po administered 60 mins before ovalbumin challenge measured 24 hrs after elicitation by late type reaction assay
Assay type: functional
Conditions: not given
Summary of the method: as §1

Row | SMILES | inhibition in vivo at 30 mg/kg [%]
46 | Cn1c(NCCCN2CCC(Oc3ccc(Cl)c(Cl)c3)CC2)cc(=O)n(C)c1=O | 61

Test system: Mus musculus
Test: Antiinflammatory activity in po dosed BALB/c mouse model assessed as inhibition of ovalbumin-induced ear swelling administered 60 mins before ovalbumin challenge measured 1 hr after elicitation by immediate type reaction assay
Assay type: functional, organism-based
Conditions: not given
Summary of the method: as §1

Row | SMILES | inhibition
47 | Cn1c(N2CCN(CCCN3c4ccccc4Sc4ccc(CC(=O)O)cc43)CC2)cc(=O)n(C)c1=O | Dose-dependent effect

Test system: Mus musculus
Test: Antiinflammatory activity in po dosed BALB/c mouse model assessed as inhibition of ovalbumin-induced ear swelling administered 60 mins before ovalbumin challenge measured 24 hrs after elicitation by late type reaction assay
Assay type: functional, organism-based
Conditions: not given
Summary of the method: as §1

Row | SMILES | inhibition
48 | Cn1c(N2CCN(CCCN3c4ccccc4Sc4ccc(CC(=O)O)cc43)CC2)cc(=O)n(C)c1=O | Dose-dependent effect
